The target in data set [1] is PI3Kα (Mus musculus, UniProt P42337). Briefly: Cell-based pAKT AlphaLISA, IGF-1 stimulated C2C12 cells. A general note: In Alpha technology, singlet oxygen from a donor bead excites a nearby acceptor bead.
Data set [2] concerns the target PI3Kγ (Mus musculus, UniProt Q9JHG7). Description: Cell-based pAKT AlphaLISA, C5a stimulated RAW264.7 cells. A digest of the protocol: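 RAW264.7 cells (DMEM, 10% FBS, penicillin/streptomycin, 37 °C) were stimulated with 80 ng/mL C5a for 5 min and given ten test-compound concentrations (0–100 µM) in triplicate. The PI3Kδ comparator used Raji cells stimulated with 3 µg/mL anti-IgM F(ab')2 for 10 min, dosed 0–3000 nM. pAKT was quantified by AlphaLISA, and IC50 was taken from signal–concentration curves.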

Data set [3] is described as follows: Pharmacokinetics in xenograft model. The format is in vivo, SCID mice. As to conditions: CB17 SCID, mouse, plasma, po. Summed up:
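CB17 SCID mice bearing subcutaneous SU-DHL-6 tumours received test compound orally once daily in 1% carboxymethylcellulose/0.5% Tween 80. Heparinised blood was drawn predose and at 10, 30, 60, 120, 360, 600 and 1440 min on days 1 and 14. Plasma was spun at 4500 rpm, 10 min, 4 °C, then assayed by LC-MS/MS against a stable-isotope internal standard. Sub-LLOQ values were excluded.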

The test system of the next data set is PI3Kδ signaling. Conditions: read-out: EC50 of inhibition of PI3Kδ signaling; cell-based assay; cited from earlier work.
For data set [4], the system named is PI3Kα. Conditions: cited from earlier work.
The subject of data set [5] is PI3Kγ. Conditions: cited from earlier work.
The next data set relates to Pfeiffer. Conditions: data in the literature; cited from earlier work.
Another data set deals with OCI-LY19. As to conditions: data in the literature; cited from earlier work.
For the next data set, the system named is Toledo. Conditions: data in the literature; cited from earlier work.
The next data set relates to WSU-DLCL2. Conditions: data in the literature; cited from earlier work.
[6] abbreviates: 100 mg/kg, 100 mg/kg once daily oral, day 1.
The mark [7] stands for this setting: 100 mg/kg, 100 mg/kg once daily oral, day 14.
Setting [8] is: 200 mg/kg, 200 mg/kg once daily oral, day 1.
Setting [9] is: 200 mg/kg, 200 mg/kg once daily oral, day 14.

Like-named read-outs stand apart in the source and are kept apart here.

By IC50 is commonly meant the concentration that gives 50% inhibition. The AUC(0-t) is exposure summed from dosing to a finite time, without extrapolation to infinity. A higher AUC(0-t) goes with high exposure. Usually Cmax stands for the maximum level reached in the sampled fluid or tissue. For orientation: half-life means the time needed for the level to fall by half in the phase considered. Lower therefore signals fast loss. The term Tmax denotes the time from dosing to the highest level. What is called EC50 is the concentration needed to bring the measured effect to its halfway point.

Sequence of PI3Kα (P42337 whole entry): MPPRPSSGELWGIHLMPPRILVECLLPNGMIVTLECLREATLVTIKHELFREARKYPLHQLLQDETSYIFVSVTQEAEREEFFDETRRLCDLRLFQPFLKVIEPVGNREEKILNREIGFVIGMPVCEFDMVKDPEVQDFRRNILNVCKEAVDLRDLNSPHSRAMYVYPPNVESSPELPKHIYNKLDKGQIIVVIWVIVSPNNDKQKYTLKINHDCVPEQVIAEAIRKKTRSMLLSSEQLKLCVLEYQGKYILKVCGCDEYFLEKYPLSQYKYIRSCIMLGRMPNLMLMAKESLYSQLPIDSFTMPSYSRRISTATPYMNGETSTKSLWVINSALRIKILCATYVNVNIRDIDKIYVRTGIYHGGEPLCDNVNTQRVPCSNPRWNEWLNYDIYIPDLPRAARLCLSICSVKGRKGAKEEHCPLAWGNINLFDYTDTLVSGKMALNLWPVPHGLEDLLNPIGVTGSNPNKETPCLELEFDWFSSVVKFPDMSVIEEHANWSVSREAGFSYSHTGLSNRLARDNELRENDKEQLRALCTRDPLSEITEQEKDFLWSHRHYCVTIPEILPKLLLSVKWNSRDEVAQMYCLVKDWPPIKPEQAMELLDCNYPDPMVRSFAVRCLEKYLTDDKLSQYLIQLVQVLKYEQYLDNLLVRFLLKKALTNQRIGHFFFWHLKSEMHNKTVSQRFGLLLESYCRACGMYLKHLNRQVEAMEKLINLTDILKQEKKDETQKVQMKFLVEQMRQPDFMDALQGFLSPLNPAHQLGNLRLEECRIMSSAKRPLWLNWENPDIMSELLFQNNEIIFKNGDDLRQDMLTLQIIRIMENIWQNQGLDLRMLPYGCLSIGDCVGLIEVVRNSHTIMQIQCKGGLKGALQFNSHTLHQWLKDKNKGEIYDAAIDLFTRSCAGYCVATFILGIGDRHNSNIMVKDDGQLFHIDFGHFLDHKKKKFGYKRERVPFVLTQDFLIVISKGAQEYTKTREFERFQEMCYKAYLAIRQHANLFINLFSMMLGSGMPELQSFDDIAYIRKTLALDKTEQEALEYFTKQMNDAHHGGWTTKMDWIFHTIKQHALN
Sequence of PI3Kα (P26450 whole entry partner): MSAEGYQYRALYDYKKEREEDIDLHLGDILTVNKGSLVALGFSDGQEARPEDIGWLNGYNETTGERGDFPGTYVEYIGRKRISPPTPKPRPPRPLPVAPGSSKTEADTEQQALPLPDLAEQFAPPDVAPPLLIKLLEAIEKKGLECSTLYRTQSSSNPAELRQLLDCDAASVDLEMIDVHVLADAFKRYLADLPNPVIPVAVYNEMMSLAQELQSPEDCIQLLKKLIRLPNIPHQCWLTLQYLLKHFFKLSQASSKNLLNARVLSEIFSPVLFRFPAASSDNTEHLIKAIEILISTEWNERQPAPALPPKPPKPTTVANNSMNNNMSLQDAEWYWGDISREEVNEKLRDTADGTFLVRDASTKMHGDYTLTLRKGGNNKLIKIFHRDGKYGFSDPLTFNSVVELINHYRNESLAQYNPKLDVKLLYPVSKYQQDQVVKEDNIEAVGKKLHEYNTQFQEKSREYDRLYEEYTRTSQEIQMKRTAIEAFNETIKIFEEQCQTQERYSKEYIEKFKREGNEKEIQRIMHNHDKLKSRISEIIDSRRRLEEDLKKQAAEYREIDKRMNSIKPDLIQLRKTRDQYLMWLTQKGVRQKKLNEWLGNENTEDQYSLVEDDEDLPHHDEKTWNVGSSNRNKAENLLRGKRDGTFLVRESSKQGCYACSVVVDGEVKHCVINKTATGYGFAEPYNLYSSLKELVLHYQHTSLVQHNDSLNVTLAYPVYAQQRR
Sequence of PI3Kγ (Q9JHG7 whole entry): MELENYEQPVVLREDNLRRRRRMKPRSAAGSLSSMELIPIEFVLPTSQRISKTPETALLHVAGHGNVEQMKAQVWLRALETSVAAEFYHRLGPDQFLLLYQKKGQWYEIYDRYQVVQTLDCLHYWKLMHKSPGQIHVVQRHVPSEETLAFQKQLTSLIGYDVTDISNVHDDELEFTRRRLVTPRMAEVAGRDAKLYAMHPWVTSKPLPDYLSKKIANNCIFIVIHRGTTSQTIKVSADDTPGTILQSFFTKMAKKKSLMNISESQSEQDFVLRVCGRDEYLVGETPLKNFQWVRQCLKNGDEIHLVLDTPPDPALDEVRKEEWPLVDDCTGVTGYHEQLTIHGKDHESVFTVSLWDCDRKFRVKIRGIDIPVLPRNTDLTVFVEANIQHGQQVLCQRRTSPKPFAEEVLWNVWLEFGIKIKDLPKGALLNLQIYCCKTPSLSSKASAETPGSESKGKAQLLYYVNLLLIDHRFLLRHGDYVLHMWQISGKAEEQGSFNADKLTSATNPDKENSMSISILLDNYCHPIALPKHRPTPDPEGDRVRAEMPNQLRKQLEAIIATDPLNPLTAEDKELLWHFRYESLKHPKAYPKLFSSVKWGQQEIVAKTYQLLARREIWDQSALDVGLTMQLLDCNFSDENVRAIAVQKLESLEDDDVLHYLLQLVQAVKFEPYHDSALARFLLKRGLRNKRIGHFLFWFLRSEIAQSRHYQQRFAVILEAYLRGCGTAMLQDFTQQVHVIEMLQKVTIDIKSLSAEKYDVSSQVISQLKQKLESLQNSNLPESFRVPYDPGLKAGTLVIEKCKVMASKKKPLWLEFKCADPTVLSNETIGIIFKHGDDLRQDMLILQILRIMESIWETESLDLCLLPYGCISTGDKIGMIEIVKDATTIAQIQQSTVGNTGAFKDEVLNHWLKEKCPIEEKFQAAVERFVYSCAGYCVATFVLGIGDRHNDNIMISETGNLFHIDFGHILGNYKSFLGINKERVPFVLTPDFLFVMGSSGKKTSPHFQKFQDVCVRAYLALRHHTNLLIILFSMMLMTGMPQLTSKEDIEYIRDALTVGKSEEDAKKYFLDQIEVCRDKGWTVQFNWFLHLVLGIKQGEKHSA

Turning to `CC[C@H](Nc1ncnc2[nH]cnc12)c1nc2cccc(F)c2c(=O)n1-c1ccccc1` [Idelalisib], the IC50 at PI3Kα [1] was more than 30000 nM; at PI3Kγ [2], 1120 nM. For the same molecule, the AUC(0-t) in data set [3] (setting [6]) came to 6930 ng·h/mL; in [3] (setting [7]), 5520 ng·h/mL; in data set [3] (setting [8]) it was 29900 ng·h/mL; in [3] (setting [9]), 22400 ng·h/mL. Further, the Cmax in data set [3] (setting [6]) was 4.17 ± 9.89 µM; in data set [3] (setting [7]) it was 5.05 ± 6.05 µM; in data set [3] (setting [8]) it was 11.1 µM; in data set [3] (setting [9]), 8.09 ± 0.93 µM. Also, the half-life was 3.4 ± 2 h in data set [3] (100 mg/kg, T1/2, 100 mg/kg once daily oral, day 1); 1.8 ± 0.6 h in data set [3] (100 mg/kg, T1/2, 100 mg/kg once daily oral, day 14); 1.9 ± 0.5 h in [3] (200 mg/kg, T1/2, 200 mg/kg once daily oral, day 1); 4.3 ± 1.1 h in data set [3] (200 mg/kg, T1/2, 200 mg/kg once daily oral, day 14). In addition, the Tmax in data set [3] (setting [6]) amounted to 0.7 ± 0.3 h; in data set [3] (setting [7]), 0.4 ± 0.2 h; in data set [3] (setting [8]), 0.8 ± 0.3 h; in data set [3] (setting [9]), 0.7 ± 0.3 h. In addition, in the data set with PI3Kδ signaling, the EC50 was 8.9 nM.

For the molecule `COc1c(OCCCN2CCOCC2)ccc2c1N=C(NC(=O)c1cnc(N)nc1)N1CCN=C21` [Copanlisib], the IC50 was […] in the data set with PI3Kα [4]; […] in the data set on PI3Kγ [5]; 0.849 nM in the data set with Pfeiffer; 1990 nM in the data set on OCI-LY19; 3500 nM in the data set on Toledo; 123 nM in the data set with WSU-DLCL2.

For the molecule `C[C@H](Nc1ncnc2nc[nH]c12)c1cc2cccc(Cl)c2c(=O)n1-c1ccccc1` [Duvelisib], the results for the IC50 in the data set with PI3Kα [4] (data in the literature) and with PI3Kγ [5] (data in the literature) were […] and […], respectively.

Source of the values: publication PMC7586065 (Neoplasia (New York, N.Y.), 2020).
